The list is not random: actives were taken first. Their share in the collection is about 1.7%.
SR-BI DiI inh – blocks mouse SR-BI lipid uptake from DiI-HDL; AID 488896; inhibition, % at 12.5 µM; ldlA[mSR-BI] CHO cells, DiI-HDL uptake fluorescence, 3 h; actives 0.96% (n = 320,000);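 active = mean replicate inhibition of at least 70% and a set share of replicates each scoring 70 or more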;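 note: 0% = median of neutral control wells and 100% = median of positive control wells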
Target sequence (Q61009 whole entry, looked up): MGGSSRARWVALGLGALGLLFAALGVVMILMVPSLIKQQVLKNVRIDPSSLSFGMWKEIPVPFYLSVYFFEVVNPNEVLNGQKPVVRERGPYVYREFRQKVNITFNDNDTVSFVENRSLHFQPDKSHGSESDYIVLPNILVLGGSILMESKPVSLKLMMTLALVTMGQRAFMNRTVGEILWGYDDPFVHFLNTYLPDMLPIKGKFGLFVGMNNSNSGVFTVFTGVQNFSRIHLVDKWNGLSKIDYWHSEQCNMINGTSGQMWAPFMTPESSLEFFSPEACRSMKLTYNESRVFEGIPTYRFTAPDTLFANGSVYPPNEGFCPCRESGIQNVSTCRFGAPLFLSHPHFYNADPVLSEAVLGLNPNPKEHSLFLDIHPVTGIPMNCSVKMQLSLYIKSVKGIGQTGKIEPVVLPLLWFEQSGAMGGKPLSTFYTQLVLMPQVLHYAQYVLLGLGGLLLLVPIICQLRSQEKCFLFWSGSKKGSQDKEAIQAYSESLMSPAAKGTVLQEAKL
Vif inh – HIV Vif inhibition; actives 0.35% (n = 340,000); HEK293T cells, Vif self-association by quenched fluorescence, imaging, 24 h; AID 602346; inhibition, % at 7.49 µM; in the data active = inhibition above about 50%, passing the limit was not always enough
Statin myotox sup – protects C2C12 myotubes from simvastatin toxicity | rescue of ATP level, % at 7.49 µM | actives 0.78% (n = 330,000) | ATP luminescence, 48 h; scaled: DMSO 0, geranylgeraniol control 100;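 active = mean ATP rescue above about 67%, or every replicate alone reaching that limit, limit read from the data, passing the limit was not always enough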;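 note: myotubes were challenged with 10 µM simvastatin during compound exposure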
SR-BI uptake up – enhances SR-BI lipid uptake from DiI-HDL; CHO ldlA[mSR-BI] cells, DiI-HDL uptake fluorescence, 3 h; 100 = double the neutral-control signal; activation, % at 12.5 µM; actives 0.096% (n = 320,000); AID 504775;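 active = mean replicate activation of at least 60% and every replicate at or above 60%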;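 note: 0% = median plate neutral-control signal and 100% = twice that signal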
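Assay system: LDL receptor-deficient CHO ldlA cells overexpressing murine SR-BI / Medium: BSA-supplemented, HEPES-buffered Ham's F12, pH 7.4 / Probe or stimulus: DiI-labelled HDL at 10 µg/mL final / Timing: compound with DiI-HDL co-incubation, 3 h at 37 °C / Technique: bottom-read cell fluorescence after medium removal, ex 550/em 595 nm / Measure: HDL uptake via cellular fluorescence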
* marks the source's active call; other numbers are inactive results; . = no result shown.

SMILES | SR-BI DiI inh | Vif inh | Statin myotox sup | SR-BI uptake up
COc1cc(C(=O)Oc2cccc(/C=N/NC(=O)c3cccnc3)c2)cc(OC)c1OC | 34 | 6 | 5 | -34
Cc1cccc2cc(COC(=O)c3cccnc3)c(=O)[nH]c12 | 0 | 4 | 102* | 0
COc1cc(NCCCNC(C)C)c2nccc(C)c2c1 | 4 | 67* | -1 | -4
CCNc1c([N+](=O)[O-])c(=O)n(CC)c2ccccc12 | . | 8 | . | .
COc1ccc(C2/C=C\CN(CC(C)C)CC(=O)N2Cc2cccc(F)c2)cc1 (configuration not stated) | -1 | 17 | -6 | 1
CCNC(=O)C[C@@H]1CC[C@@H]2[C@@H](COc3ccc(NC(=O)Nc4ccc(C)cc4)cc3C(=O)N2C)O1 | . | . | 14 | .
COCC#Cc1ccc2c(c1)O[C@@H](CN(C)C)[C@H](C)CN([C@@H](C)CO)S2(=O)=O | . | . | 0 | .
COc1ccc(C(=O)Nc2n[nH]c(-c3ccncc3)n2)cc1 | -12 | 6 | 107* | 12
COc1ccc(C(=O)NCC(=O)N/N=C/C(C)=C/c2ccco2)cc1OC | 85* | -12 | -4 | -85
COc1cc(/C=N/n2nnnc2Nc2ccccc2)cc(OC)c1OC | 89* | -13 | . | -89
Cc1ccc(CSCC(=O)N2CCOCC2)cc1 | -32 | -12 | 104* | 32
COc1cccc(/C=N/NC(=O)c2ccc(=O)[nH]n2)c1O | . | -4 | 3 | .
CCCCn1nnc(NC(=O)C(c2ccccc2)c2ccccc2)n1 | -35 | 4 | . | 35
Oc1ccccc1/C=N/Nc1nc2ccccc2o1 | 93* | 0 | 56 | -93
CNC(=O)Cn1ncc2c(C)n(Cc3ccc(C)cc3)c(C)c2c1=O | . | -5 | 120* | .
C[C@H]1CN([C@@H](C)CO)C(=O)Cc2cc(NC(=O)NC3CCCCC3)ccc2O[C@@H]1CN(C)CC1CC1 | . | . | -13 | .
Cn1cc(/C=N/NC(=O)c2ccccc2O)c2ccccc21 | 18 | -3 | -6 | -18
Cc1ccc(C(=O)c2cc([N+](=O)[O-])ccc2N2CCOCC2)cc1C | 34 | 13 | . | -34
CO[C@@H]1CN(C)C(=O)c2cc(NC(=O)C3CC3)ccc2OC[C@H](C)N(C(=O)C2CCCCC2)C[C@@H]1C | . | . | -6 | .
CCOC(=O)c1c(N)c(C#N)c2n1CCCC2 | 1 | 15 | 113* | -1
O=C1C(=O)c2ccc(-c3ccccc3)cc2-c2ccccc21 | 92* | -7 | -202 | -92
C/C=C/c1cnc2c(c1)C(=O)N([C@@H](C)CO)C[C@H](C)[C@@H](CN(C)Cc1ccncc1)O2 | . | . | 1 | .
CCc1nc2ccc(F)cc2c(C(=O)NC2CCCCC2C)c1C (configuration not stated) | -9 | 54* | -6 | 9
Cc1ccc(-c2nnn(CC(=O)N(CCO)C(C(=O)NC3CCCCC3)c3ccncc3)n2)o1 (configuration not stated) | -15 | 0 | . | 15
Cc1onc(-c2ccccc2)c1C(=O)N1CCN(S(=O)(=O)c2ccc(OC(F)(F)F)cc2)CC1 | 14 | -4 | -7 | -14
SMILES | SR-BI DiI inh | Vif inh | Statin myotox sup | SR-BI uptake up
N#CCCN1CCNCC1 | -11 | -6 | 132* | 11
CCOC(=O)c1nn(-c2ccc(F)cc2)c(C)c1C(C)=O | -11 | -9 | 74* | 11
COc1cc(-c2nc3ccc4ccccc4c3c3c2CCC3)cc(OC)c1OC | 60 | 0 | 94* | -60
C[C@@H]1CN([C@H](C)CO)C(=O)Cc2cc(NC(=O)CCC(F)(F)F)ccc2O[C@@H]1CN(C)C(=O)Nc1ccc(C(F)(F)F)cc1 | . | . | 5 | .
CC(C)NC(=O)Nc1ccc2c(c1)CC(=O)N([C@H](C)CO)C[C@@H](C)[C@@H](CN(C)C)O2 | . | . | 0 | .
O=C(Nc1cc(Br)ccc1O)c1cnn2c(C(F)F)cc(C3CC3)nc12 | 77* | -1 | . | -77
C[C@@H]1CN([C@H](C)CO)C(=O)Cc2cc(NC(=O)CCCCCC(=O)Nc3ccccc3N)ccc2O[C@H]1CN(C)Cc1ccc(Oc2ccccc2)cc1 | . | . | 104* | .
O=C(Nc1cc(Cl)cc(Cl)c1)c1cccc(OC(F)F)c1 | 74* | -23 | -2 | -74
CCOC(=O)c1c(NC(C)=O)sc2c(OCC(O)CN(CC)CC)c(Br)ccc12 (configuration not stated) | 83* | -11 | -3 | -83
